# From ChEMBL document CHEMBL2062503, “Potent and Selective Inhibitors of CK2 Kinase Identified through Structure-Guided Hybridization” (ACS Med Chem Lett, 2012)
# System: HCT-116
# Experiment: Growth inhibition of human HCT116 cells after 72 hrs by alamar blue assay
# Format: functional
# Details: HCT-116, 72 h
# How it was run: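 HCT-116 proliferation was read out by Alamar Blue. GI50 is reported in μM as the mean of at least three experiments.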
row,Compound,GI50
1,N#Cc1cnn2c(N)cc(-c3ccccc3)nc12,> 30000 nM
2,COc1ccc(-c2cc(Nc3ccn(C)n3)n3ncc(C#N)c3n2)cc1,4500 nM
3,CC(=O)Nc1cc2c(ccn2-c2cc(NC3CC3)n3ncc(C#N)c3n2)cc1C,> 30000 nM

# Other lines, results leading:
row,GI50,Compound
1,3700 nM,CC(=O)Nc1ccc2cnn(-c3cc(NC4CC4)n4ncc(C#N)c4n3)c2c1
2,3000 nM,CC(=O)Nc1cnc2ccn(-c3cc(NC4CC4)n4ncc(C#N)c4n3)c2c1
3,2700 nM,CC(=O)Nc1ccc2c(c1)c(-c1cc(NC3CC3)n3ncc(C#N)c3n1)cn2CCO
4,2300 nM,CC(=O)Nc1ccc2c(c1)c(-c1cc(NC3CC3)n3ncc(C#N)c3n1)cn2CCCO
5,700 nM,CC(=O)Nc1ccc2c(c1)c(-c1cc(NC3CC3)n3ncc(C#N)c3n1)cn2C
6,530 nM,CC(=O)Nc1ccc2c(c1)N(c1cc(NC3CC3)n3ncc(C#N)c3n1)CC2
7,460 nM,CC(=O)Nc1ccc2ccn(-c3cc(Nc4ccn(C)n4)n4ncc(C#N)c4n3)c2c1

# Target: Voltage-gated inwardly rectifying potassium channel KCNH2 (Homo sapiens, UniProt Q12809)
# Sequence (Q12809 whole entry): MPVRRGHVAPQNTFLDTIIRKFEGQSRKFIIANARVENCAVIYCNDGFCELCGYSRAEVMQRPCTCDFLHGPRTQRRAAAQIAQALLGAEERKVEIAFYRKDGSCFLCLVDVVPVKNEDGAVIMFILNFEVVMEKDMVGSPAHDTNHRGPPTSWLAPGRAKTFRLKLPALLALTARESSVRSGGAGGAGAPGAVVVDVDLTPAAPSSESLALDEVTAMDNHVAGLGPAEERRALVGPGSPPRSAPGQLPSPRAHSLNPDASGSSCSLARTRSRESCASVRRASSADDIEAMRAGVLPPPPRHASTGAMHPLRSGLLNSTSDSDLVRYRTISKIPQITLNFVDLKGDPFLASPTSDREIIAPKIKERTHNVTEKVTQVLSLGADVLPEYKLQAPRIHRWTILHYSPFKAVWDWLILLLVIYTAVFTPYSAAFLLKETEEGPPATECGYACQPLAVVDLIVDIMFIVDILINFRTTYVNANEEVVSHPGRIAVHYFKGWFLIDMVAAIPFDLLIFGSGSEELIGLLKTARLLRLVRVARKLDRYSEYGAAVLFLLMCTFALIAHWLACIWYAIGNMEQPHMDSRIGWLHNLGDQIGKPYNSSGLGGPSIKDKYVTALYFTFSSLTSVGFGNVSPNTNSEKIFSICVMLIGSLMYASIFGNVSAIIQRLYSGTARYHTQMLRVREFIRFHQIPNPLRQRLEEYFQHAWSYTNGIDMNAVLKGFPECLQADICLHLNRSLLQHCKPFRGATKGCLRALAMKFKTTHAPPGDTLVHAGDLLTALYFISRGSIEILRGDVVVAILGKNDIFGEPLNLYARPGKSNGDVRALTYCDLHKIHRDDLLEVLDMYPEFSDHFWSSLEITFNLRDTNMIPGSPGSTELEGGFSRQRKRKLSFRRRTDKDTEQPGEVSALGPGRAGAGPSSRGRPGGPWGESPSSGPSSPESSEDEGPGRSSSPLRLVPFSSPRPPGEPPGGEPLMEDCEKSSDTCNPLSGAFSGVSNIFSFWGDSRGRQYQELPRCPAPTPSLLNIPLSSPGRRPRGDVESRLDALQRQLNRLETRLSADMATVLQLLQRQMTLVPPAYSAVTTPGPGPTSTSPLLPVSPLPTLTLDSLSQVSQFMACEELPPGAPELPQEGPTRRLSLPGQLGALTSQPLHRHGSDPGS
# Experiment: Inhibition of human Erg
# Details: not given
row,Compound,IC50
1,CC(=O)Nc1ccc2c(c1)N(c1cc(NC3CC3)n3ncc(C#N)c3n1)CC2,> 33 µM
2,CC(=O)Nc1ccc2cnn(-c3cc(NC4CC4)n4ncc(C#N)c4n3)c2c1,> 33 µM

# Target: Cyclin-dependent kinase 2 (Homo sapiens, UniProt P24941)
# Experiment: Inhibition of CDK2
# Details: not given
row,IC50,Compound
1,> 30 µM,CC(=O)Nc1cnc2ccn(-c3cc(NC4CC4)n4ncc(C#N)c4n3)c2c1
2,> 30 µM,CC(=O)Nc1ccc2c(c1)c(-c1cc(NC3CC3)n3ncc(C#N)c3n1)cn2CCC(=O)O
3,> 30 µM,CC(=O)Nc1ccc2cnn(-c3cc(NC4CC4)n4ncc(C#N)c4n3)c2c1

# System: not listed separately
# Experiment: Fraction unbound in human plasma
# Format: ADME, cell-free
# Details: not given
row,fraction unbound,Compound
1,0.11,CC(=O)Nc1ccc2ccn(-c3cc(NCCN4CCOCC4)n4ncc(C#N)c4n3)c2c1

# System: not listed separately
# Experiment: Aqueous solubility of the compound
# Format: physicochemical
# Details: buffer
# How it was run: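 Solubility was determined in aqueous medium at pH 7.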
row,solubility,Compound
1,2 µM,CC(=O)Nc1ccc2ccn(-c3cc(NCCN4CCOCC4)n4ncc(C#N)c4n3)c2c1

# Target: Casein kinase II subunit alpha (Homo sapiens, UniProt P68400)
# Sequence (P68400 whole entry): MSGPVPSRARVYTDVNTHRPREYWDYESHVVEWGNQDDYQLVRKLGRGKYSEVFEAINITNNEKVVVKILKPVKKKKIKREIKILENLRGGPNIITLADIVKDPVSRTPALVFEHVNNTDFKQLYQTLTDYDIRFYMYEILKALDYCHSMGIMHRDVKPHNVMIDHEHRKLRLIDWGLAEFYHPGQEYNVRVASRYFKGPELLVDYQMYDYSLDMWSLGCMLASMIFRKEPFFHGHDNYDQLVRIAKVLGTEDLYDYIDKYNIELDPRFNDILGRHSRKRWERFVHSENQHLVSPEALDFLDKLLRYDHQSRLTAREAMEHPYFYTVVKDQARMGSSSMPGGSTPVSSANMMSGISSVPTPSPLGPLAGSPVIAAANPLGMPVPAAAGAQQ
# Experiment: Inhibition of full length N-terminus His-tagged human CK2alpha expressed in insect Sf21 cells using BODIPY-FL-RRRDDDSDDD-CONH2 as substrate after 20 mins
# Details: not given
row,IC50,Compound
1,< 3 nM,CC(=O)Nc1cnc2ccn(-c3cc(NC4CC4)n4ncc(C#N)c4n3)c2c1
2,26 nM,CC(=O)Nc1ccc2cnn(-c3cc(NC4CC4)n4ncc(C#N)c4n3)c2c1

# Target: T1, Cytochrome P450 1A2 (Homo sapiens, UniProt P05177)
# T1 sequence (P05177 whole entry): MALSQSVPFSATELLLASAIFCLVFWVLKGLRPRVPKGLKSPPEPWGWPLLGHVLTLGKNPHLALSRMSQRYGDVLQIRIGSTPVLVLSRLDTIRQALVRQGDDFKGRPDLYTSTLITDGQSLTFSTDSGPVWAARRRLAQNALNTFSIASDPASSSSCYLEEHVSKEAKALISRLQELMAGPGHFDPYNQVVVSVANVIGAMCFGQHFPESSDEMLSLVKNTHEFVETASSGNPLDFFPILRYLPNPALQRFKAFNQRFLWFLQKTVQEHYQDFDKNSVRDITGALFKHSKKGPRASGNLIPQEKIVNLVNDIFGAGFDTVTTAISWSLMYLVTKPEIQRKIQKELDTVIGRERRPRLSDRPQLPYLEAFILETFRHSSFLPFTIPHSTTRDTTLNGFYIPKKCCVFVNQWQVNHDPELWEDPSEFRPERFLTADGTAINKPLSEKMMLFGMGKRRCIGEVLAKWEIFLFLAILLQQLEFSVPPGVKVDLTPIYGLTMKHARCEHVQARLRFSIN
# Experiment: Inhibition of CYP1A2
# Format: ADME
# Details: not given
row,IC50,Compound
1,> 20 µM,CC(=O)Nc1cnc2ccn(-c3cc(NC4CC4)n4ncc(C#N)c4n3)c2c1

# Target: Glycogen synthase kinase-3 beta (Homo sapiens, UniProt P49841)
# Sequence (P49841 whole entry): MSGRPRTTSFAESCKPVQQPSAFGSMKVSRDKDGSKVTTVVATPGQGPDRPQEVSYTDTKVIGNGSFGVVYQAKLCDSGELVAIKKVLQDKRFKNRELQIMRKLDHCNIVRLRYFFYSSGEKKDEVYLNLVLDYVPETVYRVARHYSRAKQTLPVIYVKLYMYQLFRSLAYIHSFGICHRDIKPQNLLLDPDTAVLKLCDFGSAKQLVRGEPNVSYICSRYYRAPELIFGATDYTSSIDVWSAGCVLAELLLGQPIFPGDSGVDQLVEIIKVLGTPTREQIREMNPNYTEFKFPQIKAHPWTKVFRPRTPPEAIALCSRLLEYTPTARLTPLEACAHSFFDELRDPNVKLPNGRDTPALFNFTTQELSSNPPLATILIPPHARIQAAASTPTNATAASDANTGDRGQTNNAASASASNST
# Experiment: Inhibition of GSK3beta
# Details: not given
row,IC50,Compound
1,1000 nM,CC(=O)Nc1cnc2ccn(-c3cc(NC4CC4)n4ncc(C#N)c4n3)c2c1
2,6000 nM,CC(=O)Nc1ccc2c(c1)c(-c1cc(NC3CC3)n3ncc(C#N)c3n1)cn2CCC(=O)O
3,700 nM,CC(=O)Nc1ccc2cnn(-c3cc(NC4CC4)n4ncc(C#N)c4n3)c2c1

# System: MDR1
# Experiment: Apparent permeability from apical to basolateral side in pig LLC-PK1 cells expressing MDR1
# Format: ADME, cell-based, Sus scrofa
# Details: not given
row,Papp A→B,Compound
1,≤ 5 ×10⁻⁶ cm/s,CC(=O)Nc1ccc2ccn(-c3cc(NCCN4CCOCC4)n4ncc(C#N)c4n3)c2c1

# Target: Homeodomain-interacting protein kinase 2 (Homo sapiens, UniProt Q9H2X6)
# Sequence (Q9H2X6 whole entry): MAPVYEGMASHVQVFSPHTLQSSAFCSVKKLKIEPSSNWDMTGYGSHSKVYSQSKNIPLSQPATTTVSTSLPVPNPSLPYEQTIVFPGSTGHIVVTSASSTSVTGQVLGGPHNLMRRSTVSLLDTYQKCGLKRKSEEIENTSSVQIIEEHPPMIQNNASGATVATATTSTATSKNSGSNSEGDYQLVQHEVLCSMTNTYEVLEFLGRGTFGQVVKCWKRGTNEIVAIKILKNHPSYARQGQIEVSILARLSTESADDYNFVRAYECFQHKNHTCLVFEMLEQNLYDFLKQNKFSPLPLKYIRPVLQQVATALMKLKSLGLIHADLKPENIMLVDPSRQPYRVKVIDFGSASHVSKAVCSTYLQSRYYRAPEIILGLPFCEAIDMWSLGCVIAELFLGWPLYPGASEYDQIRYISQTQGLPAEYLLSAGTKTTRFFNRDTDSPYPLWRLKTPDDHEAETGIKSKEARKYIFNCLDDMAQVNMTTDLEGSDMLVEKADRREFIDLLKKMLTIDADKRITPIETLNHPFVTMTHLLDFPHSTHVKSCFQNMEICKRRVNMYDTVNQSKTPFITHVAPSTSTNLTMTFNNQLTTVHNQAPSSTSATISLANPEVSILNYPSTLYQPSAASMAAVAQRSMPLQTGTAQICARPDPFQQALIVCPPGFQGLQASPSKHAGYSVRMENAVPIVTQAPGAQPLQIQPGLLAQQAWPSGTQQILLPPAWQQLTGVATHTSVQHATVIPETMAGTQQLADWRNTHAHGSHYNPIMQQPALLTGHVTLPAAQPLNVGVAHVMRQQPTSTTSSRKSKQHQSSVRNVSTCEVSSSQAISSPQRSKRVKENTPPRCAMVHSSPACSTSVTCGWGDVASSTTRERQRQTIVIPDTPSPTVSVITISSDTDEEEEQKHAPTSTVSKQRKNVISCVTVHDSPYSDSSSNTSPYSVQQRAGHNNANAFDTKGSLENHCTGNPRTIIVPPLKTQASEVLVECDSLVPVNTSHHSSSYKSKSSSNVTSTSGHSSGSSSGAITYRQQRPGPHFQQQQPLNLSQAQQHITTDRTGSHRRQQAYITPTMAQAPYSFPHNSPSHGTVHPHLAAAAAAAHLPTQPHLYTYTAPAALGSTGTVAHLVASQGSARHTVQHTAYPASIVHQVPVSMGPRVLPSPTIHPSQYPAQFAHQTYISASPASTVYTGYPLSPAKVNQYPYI
# Experiment: Inhibition of HipK2
# Details: not given
row,IC50,Compound
1,20 nM,CC(=O)Nc1cnc2ccn(-c3cc(NC4CC4)n4ncc(C#N)c4n3)c2c1
2,570 nM,CC(=O)Nc1ccc2c(c1)c(-c1cc(NC3CC3)n3ncc(C#N)c3n1)cn2CCC(=O)O
3,50 nM,CC(=O)Nc1ccc2cnn(-c3cc(NC4CC4)n4ncc(C#N)c4n3)c2c1

# System: SW480
# Experiment: Antiproliferative activity against human SW480 cells by alamar blue assay
# Format: functional
# Details: not given
# How it was run: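 SW480 proliferation was measured with the Alamar Blue read-out, and GI50 is reported in μM.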
row,Compound,GI50
1,COC(=O)CCn1cc(-c2cc(NC3CC3)n3ncc(C#N)c3n2)c2cc(NC(C)=O)ccc21,6.6 µM
2,CC(=O)Nc1ccc2ccn(-c3cc(NCCN4CCOCC4)n4ncc(C#N)c4n3)c2c1,> 30 µM

# Continued, values first:
row,GI50,Compound
1,5 µM,CC(=O)Nc1ccc2cnn(-c3cc(NC4CC4)n4ncc(C#N)c4n3)c2c1
2,2.1 µM,CC(=O)Nc1cnc2ccn(-c3cc(NC4CC4)n4ncc(C#N)c4n3)c2c1
3,4.5 µM,CC(=O)Nc1ccc2c(c1)c(-c1cc(NC3CC3)n3ncc(C#N)c3n1)cn2CCO
4,3.2 µM,CC(=O)Nc1ccc2c(c1)c(-c1cc(NC3CC3)n3ncc(C#N)c3n1)cn2CCCO
5,1.1 µM,CC(=O)Nc1ccc2c(c1)c(-c1cc(NC3CC3)n3ncc(C#N)c3n1)cn2C
6,0.73 µM,CC(=O)Nc1ccc2c(c1)N(c1cc(NC3CC3)n3ncc(C#N)c3n1)CC2
7,0.56 µM,CC(=O)Nc1ccc2ccn(-c3cc(Nc4ccn(C)n4)n4ncc(C#N)c4n3)c2c1
